Test results reported in ChEMBL document CHEMBL4390654, “Microwave-assisted solid-phase synthesis of antisense acpP peptide nucleic acid-peptide conjugates active against colistin- and tigecycline-resistant E. coli and K. pneumoniae” (Eur J Med Chem, 2019).
Square brackets hold non-standard residues; d marks the D form. Peptide text beside a SMILES is read from it. * marks the point of attachment. X3 = CC[C@H](C)[C@@H](C(=O)*)N(C(=O)[C@H](CCCNC(=N)N)NC(=O)CCCCCNC(=O)[C@@H](N)CCCNC(=N)N)C(=O)[C@H](CCCNC(=N)N)NC(=O)CCCCCNC(=O)[C@@H](N)CCCNC(=N)N; Ahx = NCCCCCC(=O)O

Key:
[1] = tested on: Klebsiella pneumoniae; assay: Antibacterial activity against multi-drug resistant Klebsiella pneumoniae NMI 2697/14 assessed as reduction in microbial growth incubated for 20 hrs; assay type: functional
Procedure, shortened: (§1)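 Broth microdilution MIC (modified Hancock protocol) in non-binding polystyrene plates. Inoculum ~2 × 10^5 CFU/mL in Mueller-Hinton broth with Mg²⁺ and Ca²⁺ at 4 mg/L each. Compounds dissolved in water, diluted in 0.01% acetic acid/0.2% BSA (final), added as 10× stocks. Covered plates incubated 20 h at 35 °C (± 2 °C) with 220 rpm circular shaking before MIC read.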

[2] = tested on: Klebsiella pneumoniae; assay: Antibacterial activity against multi-drug resistant Klebsiella pneumoniae NMI 3081/09 assessed as reduction in microbial growth incubated for 20 hrs; assay type: functional; procedure, shortened: as §1
[3] = tested on: Escherichia coli; assay: Antibacterial activity against Escherichia coli ATCC 25922 assessed as reduction in microbial growth incubated for 20 hrs; assay type: functional; procedure, shortened: as §1
[4] = tested on: Klebsiella pneumoniae; assay: Antibacterial activity against Klebsiella pneumoniae ATCC 13883 assessed as reduction in microbial growth incubated for 20 hrs; assay type: functional
Procedure, shortened: (§2)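 Broth microdilution MIC after a modified Hancock protocol for cationic peptides, in non-binding polystyrene plates. Inoculum ~2 × 10^5 CFU/mL in Mueller-Hinton broth with Mg²⁺ and Ca²⁺ at 4 mg/L each. Compounds dissolved in water, diluted in 0.01% acetic acid, 0.2% BSA (final), added as 10× aliquots. Covered plates incubated 20 h at 35 °C (± 2 °C) with shaking at 220 rpm. MIC read as lowest inhibiting concentration.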

[5] = Hemolytic activity against RBC (unknown origin) at 100 uM; assay type: ADME, cell-based, Erythrocyte; conditions: red blood cells (erythrocytes); read-out: Activity
[6] = tested on: Staphylococcus aureus; assay: Antibacterial activity against Staphylococcus aureus ATCC 29213 assessed as reduction in microbial growth incubated for 20 hrs; assay type: functional; procedure, shortened: as §2
[7] = tested on: Escherichia coli; assay: Antibacterial activity against multi-drug resistant Escherichia coli NMI 3548/14 assessed as reduction in microbial growth incubated for 20 hrs; assay type: functional; procedure, shortened: as §1
[8] = tested on: Escherichia coli; assay: Antibacterial activity against multi-drug resistant Escherichia coli NMI 3898/15 assessed as reduction in microbial growth incubated for 20 hrs; assay type: functional; procedure, shortened: as §1
[9] = Ratio of MIC for Escherichia coli lacking functional SbmA to MIC for Escherichia coli ATCC 25922
[10] = tested on: Escherichia coli; assay: Antibacterial activity against Escherichia coli lacking a functional SbmA assessed as reduction in microbial growth incubated for 20 hrs; procedure, shortened: as §2
[11] = tested on: Acinetobacter baumannii; assay: Antibacterial activity against Acinetobacter baumannii ATCC 19606 assessed as reduction in microbial growth incubated for 20 hrs; assay type: functional; procedure, shortened: as §2
[12] = tested on: Pseudomonas aeruginosa; assay: Antibacterial activity against Pseudomonas aeruginosa PAO1 assessed as reduction in microbial growth incubated for 20 hrs; assay type: functional; procedure, shortened: as §2
[13] = tested on: Acinetobacter baumannii; assay: Antibacterial activity against Acinetobacter baumannii NMI 3658/17 assessed as reduction in microbial growth incubated 20 hrs; assay type: functional; procedure, shortened: as §2
[14] = tested on: Pseudomonas aeruginosa; assay: Antibacterial activity against Pseudomonas aeruginosa ATCC 27853 assessed as reduction in microbial growth incubated for 20 hrs; assay type: functional; procedure, shortened: as §2
[15] = tested on: Pseudomonas aeruginosa; assay: Antibacterial activity against multi-drug resistant Pseudomonas aeruginosa NMI 506/17 assessed as reduction in microbial growth incubated for 20 hrs; assay type: functional; procedure, shortened: as §1
[16] = ATCC 19606 = CIP 70.34 = JCM 6841, 20 h

Compound | MIC ([1]; NMI 2697/14, 20 h) [µg/mL] | MIC ([2]; NMI 3081/09, 20 h) [µg/mL] | MIC ([3]; ATCC 25922, 20 h) [µg/mL] | MIC ([4]; ATCC 13883, 20 h) [µg/mL] | hemolysis at 100 µM [5] [%] | MIC ([6]; ATCC 29213, 20 h) [µg/mL] | MIC ([7]; NMI 3548/14, 20 h) [µg/mL] | MIC ([8]; NMI 3898/15, 20 h) [µg/mL] | MIC [10] [µg/mL] | MIC [11, 16] [µg/mL] | MIC ([12]; PAO1, 20 h) [µg/mL] | other results
CC[C@@H](C)[C@@H](NC(=O)[C@H]1CCCN1C(=O)[C@@H](CCCNC(=N)N)NC(=O)[C@H]1CCCN1C(=O)[C@@H](Cc1cnc[nH]1)NC(=O)[C@@H](CO)NC(=O)[C@H](NC(=O)[C@H]1CCCN1C(=O)[C@@H](CCCNC(=N)N)NC(=O)[C@H]1CCCN1C(=O)[C@@H](CO)NC(=O)[C@@H](Cc1ccc(O)cc1)NC(=O)[C@H]1CCCN1C(=O)[C@@H](CCCNC(=N)N)NC(=O)[C@H]1CCCN1C(=O)[C@@H](CCCNC(=N)N)NC(=O)CCCCCNC(=O)[C@H](N)CCCNC(=N)N)[C@H](C)O)C(=O)N[C@H](CCCNC(=N)N)C(=O)N[C@@H](C(=O)N[C@H](CS)C(=O)N[C@@H](C(=O)N[C@H](CS)C(=O)N[C@H](C)C(=O)N[C@@H](C(=O)N[C@H](C)C(=O)N[C@H](CS)C(=O)N[C@@H](C(=O)N[C@@H](CS)C(=O)N[C@@H](C(N)=O)[C@H](C)O)[C@H](C)O)[C@H](C)O)[C@H](C)O)C(C)C | > 64 | > 64 | > 64 | 8 to 16 | < 1 | > 64 | 64 | > 64 | > 64 | > 64 | > 64 | Ratio [9]: > 16
COLISTIN |  |  |  |  |  |  |  |  | 0.5 |  |  | MIC [1]: > 16 µg/mL; MIC [2]: 0.25 to 1 µg/mL; MIC [3]: 0.125 to 0.5 µg/mL; MIC [4]: 2 to 4 µg/mL; MIC [13]: > 16 µg/mL; MIC [14]: 0.25 µg/mL; MIC [15]: > 16 µg/mL; MIC [6]: > 16 µg/mL; MIC [7]: 4 µg/mL; MIC [8]: 2 to 4 µg/mL; MIC ([11]; ATCC 19606 = CIP 70.34 = JCM 6841): 0.25 µg/mL; MIC [12]: 0.5 µg/mL
CC[C@H](C)[C@H](NC(=O)[C@H](CCCCN)NC(=O)[C@H]([C@@H](C)CC)N(C(=O)[C@H](CCCNC(=N)N)NC(=O)CCCCCNC(=O)[C@@H](N)CCCNC(=N)N)C(=O)[C@H](CCCNC(=N)N)NC(=O)CCCCCNC(=O)[C@@H](N)CCCNC(=N)N)C(=O)N[C@@H](CC(C)C)C(=O)N[C@@H](Cc1ccccc1)C(=O)N[C@@H](CCC(N)=O)C(=O)N[C@@H](CC(N)=O)C(=O)N[C@@H](CCCNC(=N)N)C(=O)N[C@@H](CCCNC(=N)N)C(=O)N[C@@H](CCSC)C(=O)N[C@@H](CCCCN)C(=O)N[C@@H](Cc1c[nH]c2ccccc12)C(=O)N[C@@H](CCCCN)C(=O)N[C@@H](CCCCN)C(=O)N[C@@H](CS)C(=O)N[C@H](C(=O)N[C@@H](CS)C(=O)N[C@@H](C)C(=O)N[C@H](C(=O)N[C@@H](C)C(=O)N[C@@H](CS)C(=O)N[C@H](C(=O)N[C@@H](CS)C(=O)N[C@H](C(N)=O)[C@@H](C)O)[C@@H](C)O)[C@@H](C)O)[C@@H](C)O (X3-KILFQNRRMKWKKCTCATACTCT-NH2) | > 64 | > 64 | 16 | 8 | < 1 | > 64 | 32 | ≥ 64 | 16 | 16 | 32 | 
CC[C@H](C)[C@H](NC(=O)[C@@H]1CCCN1C(=O)[C@H](CCCNC(=N)N)NC(=O)[C@@H]1CCCN1C(=O)[C@H](Cc1cnc[nH]1)NC(=O)[C@H](CO)NC(=O)[C@@H](NC(=O)[C@@H]1CCCN1C(=O)[C@H](CCCNC(=N)N)NC(=O)[C@@H]1CCCN1C(=O)[C@H](CO)NC(=O)[C@H](Cc1ccc(O)cc1)NC(=O)[C@@H]1CCCN1C(=O)[C@H](CCCNC(=N)N)NC(=O)[C@@H]1CCCN1C(=O)[C@H](CCCNC(=N)N)NC(=O)CCCCCNC(=O)[C@@H](N)CCCNC(=N)N)[C@@H](C)O)C(=O)N[C@@H](CCCNC(=N)N)C(=O)N[C@H](C(N)=O)C(C)C | > 64 | > 64 | > 64 | > 64 | < 1 | > 64 | 32 to 64 | 32 to 64 | > 64 | 64 | > 64 | 
CC[C@H](C)[C@H](NC(=O)[C@H](CCCCN)NC(=O)[C@H]([C@@H](C)CC)N(C(=O)[C@H](CCCNC(=N)N)NC(=O)CCCCCNC(=O)[C@@H](N)CCCNC(=N)N)C(=O)[C@H](CCCNC(=N)N)NC(=O)CCCCCNC(=O)[C@@H](N)CCCNC(=N)N)C(=O)N[C@@H](CC(C)C)C(=O)N[C@@H](Cc1ccccc1)C(=O)N[C@@H](CCC(N)=O)C(=O)N[C@@H](CC(N)=O)C(=O)N[C@@H](CCCNC(=N)N)C(=O)N[C@@H](CCCNC(=N)N)C(=O)N[C@@H](CCSC)C(=O)N[C@@H](CCCCN)C(=O)N[C@@H](Cc1c[nH]c2ccccc12)C(=O)N[C@@H](CCCCN)C(=O)N[C@@H](CCCCN)C(=O)N[C@@H](CSC1CC(=O)N(CCC(=O)NCCOCCOC(=O)N[C@@H](CS)C(=O)N[C@H](C(=O)N[C@@H](CS)C(=O)N[C@@H](C)C(=O)N[C@H](C(=O)N[C@@H](C)C(=O)N[C@@H](CS)C(=O)N[C@H](C(=O)N[C@@H](CS)C(=O)N[C@H](C(N)=O)[C@@H](C)O)[C@@H](C)O)[C@@H](C)O)[C@@H](C)O)C1=O)C(N)=O (stereo partly specified) | > 64 | > 64 | 8 | 2 to 4 | < 1 | > 64 | 16 to 32 | 32 to 64 | 8 to 16 | 16 | 32 to 64 | 
CC[C@H](C)[C@H](NC(=O)[C@@H]1CCCN1C(=O)[C@H](CCCNC(=N)N)NC(=O)[C@@H]1CCCN1C(=O)[C@H](Cc1cnc[nH]1)NC(=O)[C@H](CO)NC(=O)[C@@H](NC(=O)[C@@H]1CCCN1C(=O)[C@H](CCCNC(=N)N)NC(=O)[C@@H]1CCCN1C(=O)[C@H](CO)NC(=O)[C@H](Cc1ccc(O)cc1)NC(=O)[C@@H]1CCCN1C(=O)[C@H](CCCNC(=N)N)NC(=O)[C@@H]1CCCN1C(=O)[C@H](CCCNC(=N)N)NC(=O)CCCCCNC(=O)[C@@H](N)CCCNC(=N)N)[C@@H](C)O)C(=O)N[C@@H](CCCNC(=N)N)C(=O)N[C@H](C(=O)N[C@@H](CS)C(=O)N[C@H](C(=O)N[C@@H](CS)C(=O)N[C@H](C(=O)N[C@H](C(=O)N[C@@H](C)C(=O)N[C@@H](CS)C(=O)N[C@@H](C)C(=O)N[C@@H](CS)C(=O)N[C@H](C(N)=O)[C@@H](C)O)[C@@H](C)O)[C@@H](C)O)[C@@H](C)O)C(C)C (H-R[Ahx]RPRPYSPRPTSHPRPIRVCTCTTACACT-NH2) | > 64 | 8 to 16 | > 64 | 64 | < 1 | > 64 | > 64 | > 64 | > 64 | > 64 | > 64 | 
CC[C@H](C)[C@H](NC(=O)[C@H](CCCCN)NC(=O)[C@H]([C@@H](C)CC)N(C(=O)[C@H](CCCNC(=N)N)NC(=O)CCCCCNC(=O)[C@@H](N)CCCNC(=N)N)C(=O)[C@H](CCCNC(=N)N)NC(=O)CCCCCNC(=O)[C@@H](N)CCCNC(=N)N)C(=O)N[C@@H](CC(C)C)C(=O)N[C@@H](Cc1ccccc1)C(=O)N[C@@H](CCC(N)=O)C(=O)N[C@@H](CC(N)=O)C(=O)N[C@@H](CCCNC(=N)N)C(=O)N[C@@H](CCCNC(=N)N)C(=O)N[C@@H](CCSC)C(=O)N[C@@H](CCCCN)C(=O)N[C@@H](Cc1c[nH]c2ccccc12)C(=O)N[C@@H](CCCCN)C(=O)N[C@@H](CCCCN)C(N)=O | > 64 | > 64 | 8 | 64 | < 1 | 32 to 64 | 4 to 8 | 16 | 8 | 8 | 8 | 
CC[C@@H](C)[C@@H](NC(=O)[C@H]1CCCN1C(=O)[C@@H](CCCNC(=N)N)NC(=O)[C@H]1CCCN1C(=O)[C@@H](Cc1cnc[nH]1)NC(=O)[C@@H](CO)NC(=O)[C@H](NC(=O)[C@H]1CCCN1C(=O)[C@@H](CCCNC(=N)N)NC(=O)[C@H]1CCCN1C(=O)[C@@H](CO)NC(=O)[C@@H](Cc1ccc(O)cc1)NC(=O)[C@H]1CCCN1C(=O)[C@@H](CCCNC(=N)N)NC(=O)[C@H]1CCCN1C(=O)[C@@H](CCCNC(=N)N)NC(=O)CCCCCNC(=O)[C@H](N)CCCNC(=N)N)[C@H](C)O)C(=O)N[C@H](CCCNC(=N)N)C(=O)N[C@@H](C(N)=O)C(C)C | > 64 | > 64 | > 64 | > 64 | < 1 | > 64 | > 64 | > 64 | > 64 | > 64 | > 64 | 
